Source: ChEMBL document CHEMBL4354813, “Design, Synthesis, and Pharmacological Evaluation of Potent Positive Allosteric Modulators of the Glucagon-like Peptide-1 Receptor (GLP-1R)” (J Med Chem, 2020)
Calls of active or inactive are those of the source. The rule behind the calls is not given here.

Key:
[1] = species: Rattus norvegicus; experiment: Improvement in 10 nM GLP1(9-36)NH2-mediated glucose-stimulated insulin secretion in dispersed rat pancreatic islets at 10 uM incubated for 2 hrs by ELISA; format: functional
In short: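 Dispersed islets from male Sprague Dawley rats (collagenase digestion, Histopaque purification, Accutase dispersal, cultured up to 4 days). Pre-incubated 1 h in Krebs-Ringer with 5.6 mM glucose, then 2 h at 37 °C with 15 mM glucose, ±10 nM GLP1(9-36)NH2, ±compound 10 µM, DMSO vehicle; insulin by HTRF ELISA as % of total, n-fold vs control; N≥9.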

[2] = species: Rattus norvegicus; experiment: Improvement in 10 nM GLP1(9-36)NH2-mediated glucose-stimulated insulin secretion in dispersed rat pancreatic islets at 10 uM incubated for 2 hrs under […] conditions by ELISA; format: functional
[3] = Drug recovery in iv dosed rat bile assessed as metabolically unchanged compound level in rat fistula study; format: ADME, organism-based; details: read-out: Drug recovery
[4] = biological target: T1, OATP1B1 (Homo sapiens, UniProt Q9Y6L6); experiment: Substrate activity at human OATP1B1 expressed in HEK293 cells assessed as increase in compound uptake at 1 uM incubated up to 15 mins LC-MS/MS analysis relative to control relative to control; format: ADME, cell-based; details: HEK293 cells expressing human OATP1B1, read-out: FC
T1 sequence (Q9Y6L6 whole entry): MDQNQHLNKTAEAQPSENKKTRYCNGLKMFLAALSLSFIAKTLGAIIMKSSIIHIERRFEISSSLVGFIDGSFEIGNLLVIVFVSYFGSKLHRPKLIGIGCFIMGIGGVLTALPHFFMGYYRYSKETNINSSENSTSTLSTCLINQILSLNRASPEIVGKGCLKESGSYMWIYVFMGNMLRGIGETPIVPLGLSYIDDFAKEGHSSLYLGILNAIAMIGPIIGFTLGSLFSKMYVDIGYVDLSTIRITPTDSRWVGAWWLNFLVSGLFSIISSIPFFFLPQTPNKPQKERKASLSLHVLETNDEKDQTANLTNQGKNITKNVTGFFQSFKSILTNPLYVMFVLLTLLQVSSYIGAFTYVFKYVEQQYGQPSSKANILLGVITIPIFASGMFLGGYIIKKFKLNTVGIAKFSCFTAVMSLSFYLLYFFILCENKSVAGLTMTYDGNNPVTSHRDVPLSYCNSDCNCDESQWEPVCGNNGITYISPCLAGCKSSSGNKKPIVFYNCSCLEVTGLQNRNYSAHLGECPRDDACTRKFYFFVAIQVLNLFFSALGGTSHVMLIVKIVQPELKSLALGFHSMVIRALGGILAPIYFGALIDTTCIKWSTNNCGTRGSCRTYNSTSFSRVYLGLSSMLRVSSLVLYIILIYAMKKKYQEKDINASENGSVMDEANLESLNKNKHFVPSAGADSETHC
In short: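 HEK-TR cells overexpressing hOATP1B1 or hOATP1B3, run in parallel with control HEK-TR cells, seeded at 1 x 10⁵ cells/well one day before. Time-dependent uptake of 1 μM compound in HBSS at 37 °C, quadruplicates. Uptake stopped with ice-cold buffer, cells washed, lysed and quantified by LC-MS/MS. Uptake ratio calculated against the control cells.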

[5] = test system: Mus musculus; experiment: Suppression of blood glucose concentration in ob/ob C57Bl/6J mouse model of T2DM at 30 mg/kg, po in absence of OATP/MRP2 inhibitor rifampicin and/or GLP1(9-36)NH2 by oral glucose-tolerance test; format: functional, organism-based
In short: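 Male ob/ob mice aged 10–11 weeks, n=7, randomised on blood glucose and fasted overnight. Rifampicin 60 mg/kg p.o. 2.5 h before the oGTT, compound 30 mg/kg p.o. 1 h before, GLP1(9-36)NH2 i.p. 15 min before, each given as indicated. Glucose 2 g/kg orally. Tail-vein glucose by glucometer at 0, 15, 30, 60 and 90 min.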

[6] = Solubility in pH 7.4 buffer; format: physicochemical
[7] = Chemical stability in pH 1.1 buffer; format: physicochemical
[8] = Chemical stability in pH 7.4 buffer; format: physicochemical
[9] = Chemical stability in presence of GSH; format: physicochemical
[10] = biological target: Cytochrome P450 3A4 (Homo sapiens, UniProt P08684); experiment: Inhibition of CYP3A4 (unknown origin) using midazolam substrate; format: ADME
Sequence of Cytochrome P450 3A4 (P08684 whole entry): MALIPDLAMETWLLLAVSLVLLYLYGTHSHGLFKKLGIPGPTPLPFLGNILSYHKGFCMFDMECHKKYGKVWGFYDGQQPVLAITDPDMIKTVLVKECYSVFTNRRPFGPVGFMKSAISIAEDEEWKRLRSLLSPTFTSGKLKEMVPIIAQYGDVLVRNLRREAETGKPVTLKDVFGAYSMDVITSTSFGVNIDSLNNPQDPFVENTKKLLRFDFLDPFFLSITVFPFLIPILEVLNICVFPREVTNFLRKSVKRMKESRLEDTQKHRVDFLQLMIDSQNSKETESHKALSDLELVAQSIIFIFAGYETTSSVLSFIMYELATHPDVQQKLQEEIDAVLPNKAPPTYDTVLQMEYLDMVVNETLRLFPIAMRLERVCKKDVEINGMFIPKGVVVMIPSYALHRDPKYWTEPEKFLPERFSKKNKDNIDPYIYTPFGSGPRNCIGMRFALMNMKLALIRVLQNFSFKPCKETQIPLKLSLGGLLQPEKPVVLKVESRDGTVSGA

[11] = Stability in mouse plasma by LC-MS/MS analysis; format: ADME, cell-free
[12] = Oral bioavailability in C57Bl6 mouse at 10 mg/kg administered as single dose measured up to 24 hrs ESI-LC/MS-MS analysis; format: ADME, organism-based; details: in vivo
In short: (§1)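 Single dose of compound: 3 mg/kg i.v. in solution (75% water : 25% of 75% Glycoferol/25% Cremophor) or 10 mg/kg p.o. as wet-milled suspension (0.6% methylcellulose, 0.5% Tween 80 in water); male Wistar rats n=3 per route, female C57Bl6 mice n=24 per route. Plasma sampled 0.25–24 h (p.o.), 0.083–24 h (i.v.); heparinized plasma, acetonitrile precipitation, ESI-LC/MS-MS (LOQ 1 ng/mL rat, 5 ng/mL mouse); noncompartmental analysis, linear trapezoidal.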

[13] = Volume of distribution at steady state in C57Bl6 mouse at 3 mg/kg, iv administered as single dose measured up to 24 hrs ESI-LC/MS-MS analysis; format: ADME, organism-based; details: in vivo, read-out: Vdss
In short: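 Single dose of 3 mg/kg i.v. in water/Glycoferol/Cremophor solution to female C57Bl6 mice (n=24) or male Wistar rats (n=3). In rats, rifampicin 40 mg/kg p.o. was given 2 h before dosing where indicated. Plasma sampled at 0.083–24 h. ESI-LC/MS-MS after acetonitrile precipitation. Non-compartmental analysis.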

[14] = AUClast in Wistar rat at 10 mg/kg, po administered as single dose measured up to 24 hrs ESI-LC/MS-MS analysis; format: ADME, organism-based; parameters: dose 10 mg/kg, time < 24 hr, route oral; details: in vivo; in short: as §1
[15] = Oral bioavailability in Wistar rat at 10 mg/kg administered as single dose treated 2 hrs after dosing with 40 mg/kg, po OATP/MRP2 inhibitor rifampicin and measured up to 24 hrs ESI-LC/MS-MS analysis; format: ADME, organism-based; details: in vivo
In short: (§2)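 Male Wistar rats (n=3 per route) pretreated orally with rifampicin 40 mg/kg (0.6% methylcellulose, 0.5% Tween 80 in water) 2 h before compound, given 3 mg/kg i.v. in Glycoferol/Cremophor-water solution or 10 mg/kg p.o. wet-milled suspension. Plasma sampled up to 24 h; ESI-LC/MS-MS after acetonitrile precipitation (LOQ 1 ng/mL); noncompartmental analysis.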

[16] = AUClast in Wistar rat at 10 mg/kg, po administered as single dose treated 2 hrs after dosing with 40 mg/kg, po OATP/MRP2 inhibitor rifampicin and measured up to 24 hrs ESI-LC/MS-MS analysis; format: ADME, organism-based; parameters: dose 10 mg/kg, time < 24 hr, route oral; details: in vivo; in short: as §2
[17] = Volume of distribution at steady state in Wistar rat at 3 mg/kg, iv administered as single dose treated 2 hrs after dosing with 40 mg/kg, po OATP/MRP2 inhibitor rifampicin and measured up to 24 hrs ESI-LC/MS-MS analysis; format: ADME, organism-based; details: in vivo, read-out: Vdss
[18] = Metabolic lability in mouse liver microsomes incubated up to 20 mins by LC-MS/MS analysis

- dose excreted [3]: 74%
- uptake ratio at 0.25 h, 1 µM [4]: 6 to 22
- solubility [6]: > 853 µM
- Stability [7]: 98%
- Stability [8]: 99%
- Stability [9]: 100%
- IC50 [10]: > 50 µM
- Stability [11]: 98%
- bioavailability [12]: 7.2%
- Vd [13]: 0.934 L/kg
- AUClast [14]: 110 ng·h/mL
- bioavailability [15]: 100%
- AUC(0-t) at 24 h [16]: 7340 ng·h/mL
- Vd [17]: 0.815 L/kg
- metabolized at 20 min [18]: 5%
Structure (SMILES): CC(C)(C)OC(=O)n1c2c(c3ccccc31)C[C@H]1C(=O)N3C[C@@H](CC(=O)O)C[C@H]3[C@@H]2N1C(=O)CC1CCC(F)(F)CC1
- Activity [1]: Active
- Activity [2]: inactive
- Activity [5]: inactive
